Compound activity from PubChem.
An excerpt weighted towards active compounds, which were near 5.5% of everything screened.
WT yeast gro inh: growth inhibition of WT yeast, mitochondrial fusion screen; mitochondrial fusion phenotypic screen, WT strain; hit rate 2.1% among 190,000; inhibition, % at 10 µM; in the data active means inhibition above about 58%; tested in S. cerevisiae
BB579 growth dn: reduces growth of yeast BB579 in restrictive medium; S. cerevisiae BB579 growth, OD615, 48 h; inhibition, % at 10 µM; hit rate 0.51% among 140,000; AID 804;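 active means inhibition above a set limit, 3 SD over the mean compound inhibition, cut at about 44% in these data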
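Detection: OD615 turbidity measurement; Material: Saccharomyces cerevisiae DeaD strain BB579, replicative lifespan model yeast; Timing: 48 h exposure, 30 °C; Doses: single 10 µM dose; Medium: CSMM-D restrictive synthetic medium containing dextrose (glucose); Controls: amphotericin B at 10 µg/mL as positive control.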
Cl transport mod: modulates chloride dependent transport by human KCC2; KCC2 cells, thallium flux FluoZin-2 fluorescence; B-score of Tl+ flux slope (higher = more flux/activation; lower = inhibition) at 10 µM; hit rate 2.2% among 190,000; AID 1456;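 active means thallium flux slope and its plate-corrected score both differing from the plate sample mean at a set confidence after two filtering rounds, in either direction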;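 further: slope of fluorescence scaled to starting intensity during 10 to 20 s after thallium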
Target sequence (Q9H2X9 whole entry, looked up): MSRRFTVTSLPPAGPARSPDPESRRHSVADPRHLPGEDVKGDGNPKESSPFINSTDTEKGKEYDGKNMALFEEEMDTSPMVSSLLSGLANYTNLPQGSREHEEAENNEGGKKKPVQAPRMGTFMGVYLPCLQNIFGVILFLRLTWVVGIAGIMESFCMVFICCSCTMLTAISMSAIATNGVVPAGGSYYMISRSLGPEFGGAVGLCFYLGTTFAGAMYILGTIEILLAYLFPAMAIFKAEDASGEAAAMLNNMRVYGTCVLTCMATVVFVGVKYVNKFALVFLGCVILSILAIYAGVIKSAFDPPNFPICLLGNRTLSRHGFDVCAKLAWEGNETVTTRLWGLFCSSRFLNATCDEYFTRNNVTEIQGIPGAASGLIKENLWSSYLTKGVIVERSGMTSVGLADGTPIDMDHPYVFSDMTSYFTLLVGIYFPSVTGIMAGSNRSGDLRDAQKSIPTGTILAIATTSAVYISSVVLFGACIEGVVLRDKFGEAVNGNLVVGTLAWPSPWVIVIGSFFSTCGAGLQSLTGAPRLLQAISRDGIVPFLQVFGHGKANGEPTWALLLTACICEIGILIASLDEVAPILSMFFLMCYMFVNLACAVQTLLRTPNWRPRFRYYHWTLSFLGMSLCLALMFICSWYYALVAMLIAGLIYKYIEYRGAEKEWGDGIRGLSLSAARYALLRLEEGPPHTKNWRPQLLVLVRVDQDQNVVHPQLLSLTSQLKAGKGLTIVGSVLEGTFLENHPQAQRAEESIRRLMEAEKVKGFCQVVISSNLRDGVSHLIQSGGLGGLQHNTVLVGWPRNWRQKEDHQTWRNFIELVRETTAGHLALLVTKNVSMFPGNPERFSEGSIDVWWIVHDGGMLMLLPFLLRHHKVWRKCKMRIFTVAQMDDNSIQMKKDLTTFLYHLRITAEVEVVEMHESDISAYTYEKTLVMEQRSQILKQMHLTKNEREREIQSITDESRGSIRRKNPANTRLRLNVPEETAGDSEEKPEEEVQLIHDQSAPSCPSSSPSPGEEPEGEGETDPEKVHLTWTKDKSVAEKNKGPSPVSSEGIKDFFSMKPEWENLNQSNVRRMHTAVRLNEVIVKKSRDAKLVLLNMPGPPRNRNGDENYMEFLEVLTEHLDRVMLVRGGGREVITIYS
Yeast life ext: extends the lifespan of yeast | S. cerevisiae growth with nicotinamide, OD615; deaD strain in restrictive glucose medium | hit rate 0.68% among 130,000 | inhibition of the nicotinamide effect, % at 10 µM;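 active means inhibition above a set limit, placed 3 SD over the median of all compounds, cut at about 26% in these data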;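 further: 0% = nicotinamide-treated wells and 100% = cells grown without nicotinamide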
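System: Modified budding yeast, DeaD strain | Buffer or medium: Restrictive glucose medium | Also added: 1.5 mM nicotinamide | Doses: 10 µM single point, 0.25% DMSO | Schedule: 48 h compound exposure at 30 °C, humidified | Detection: Absorbance at 615 nm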
RAM network inh: yeast RAM network inhibition; AID 868; S. cerevisiae dse1pr::URA3 reporter, 5-FOA growth OD615, 2 d; analog-sensitive cbk1-as2 kinase mutant strain; hit rate 1.8% among 190,000; inhibition, % at 50 µM;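 active means inhibition above a set limit, 3 SD over mean compound inhibition, cut at about 8.4% in these data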;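 further: 0% = DMSO-only wells with no growth and 100% = 10 µM 1-NA-PP1 full growth; inhibition rescues growth on 5-FOA so higher OD means more RAM inhibition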
KCC2 sec1: KCC2 (human) modulation, secondary assay. hit rate 15% among 3,700. AID 1713. shares compounds with Cl transport mod. HEK293-KCC2, thallium flux, FluoZin2 fluorescence; active compounds read high. normalised thallium flux (F/F0 slope) at 10 µM;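 active means thallium flux slope above the same plate's solvent-only control mean plus 3 SD; inconclusive means the two replicate wells disagree; inactive means no significant difference from solvent-only control wells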
KCC2 bumet counter: thallium flux despite bumetanide block in KCC2 cells, secondary assay 3. HEK293-KCC2 + bumetanide/ouabain, thallium flux FluoZin2; active compounds read high. AID 1714. normalized thallium flux at 10 µM. hit rate 49% among 3,700. shares compounds with Cl transport mod;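 active means thallium entry rate above the same plate's blocked-transporter control wells by more than 3 SD; inconclusive means the two repeat wells disagree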;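 further: raw slope of fluorescence over initial fluorescence between 10 and 20 s after thallium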
KCC2 sec2: confirmation of human KCC2 transport modulators. shares compounds with Cl transport mod. HEK293-KCC2, thallium flux FluoZin2 fluorescence; actives lie on both sides; F/F0 rise rate, 10–20 s post-thallium. normalized thallium flux at 10 µM. hit rate 23% among 3,700. AID 1715;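 active means thallium flux slope more than 3 SD above or below the plate's solvent-only control mean, mostly below; inconclusive means the two repeat wells disagreed; inactive means no significant shift from solvent-only controls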;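 further: raw slope with 0.1% DMSO as baseline and bumetanide as block control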
HEK293 Tl flux: acts in parental HEK cells, KCC2 counter-screen; shares compounds with Cl transport mod; HEK293 parental cells, thallium flux FluoZin2, ouabain; baseline-ratio fluorescence slope, 10–20 s after thallium; thallium flux rate (normalised fluorescence) at 10 µM; hit rate 46% among 3,700;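 active means thallium flux rate significantly above the same plate's solvent-only control wells, beyond their mean plus 3 SD; inconclusive means the two replicate wells gave conflicting results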
KCC2 ouabain: KCC2 (human) modulation, ouabain retest. shares compounds with Cl transport mod. HEK293-KCC2, thallium flux FluoZin2 fluorescence; bidirectional: low = inhibitor, high = activator. raw Tl+ flux slope (below DMSO = inhibition, above = activation) at 10 µM. hit rate 48% among 3,700;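 active means thallium flux slope beyond 3 SD from same-plate DMSO control mean in most replicates, usually higher, sometimes lower; inconclusive means repeat tests gave conflicting results; inactive means no significant difference from controls in most replicates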;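 further: slope of initial-normalized fluorescence between seconds 10 and 20 after thallium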
HEK293 Tl flux2: counter-screen for KCC2 modulators: effect in parental HEK293 cells. shares compounds with Cl transport mod. thallium flux FluoZin-2 fluorescence slope. thallium flux slope at 10 µM. hit rate 33% among 3,700;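 active means thallium flux slope above the same plate's solvent-control mean plus 3 SD in both duplicate wells; inconclusive means duplicate wells that disagreed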;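 further: run without ouabain in cells lacking the KCC2 cotransporter; slope of fluorescence scaled to its starting value between 10 and 20 s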
* hit, by the source's call; ? = inconclusive; · = no result shown.

SMILES | WT yeast gro inh | BB579 growth dn | Cl transport mod | Yeast life ext | RAM network inh | KCC2 sec1 | KCC2 bumet counter | KCC2 sec2 | HEK293 Tl flux | KCC2 ouabain | HEK293 Tl flux2
Cc1ccc(NC(=S)N/N=C/c2ccc([N+](=O)[O-])s2)cc1 | 74 | -32 | 15* | -3 | 0 | 0.014* | 0.047* | 0.035 | ? | 0.041* | 0.02*
CCOC(=O)/C(C)=N/NC(=O)c1cccc([N+](=O)[O-])c1 | -11 | · | 32* | · | 3 | 0.0072 | 0.026* | 0.04* | 0.027* | 0.034* | 0.022*
CC(C)CC1c2[nH]c3ccccc3c2CCN1C(=O)C1CCOCC1 (stereo not drawn) | 0 | · | 0.55 | · | 0 | · | · | · | · | · | ·
Cc1[nH]n(C(N)=S)c(=O)c1N=Nc1cc(-c2ccc(Br)cc2)[nH]n1 | 25 | · | -6.9* | · | 6 | 0.008 | 0.0049 | 0.032 | 0.0056* | 0.011* | 0.011
O=C(N/C(=C\c1ccccc1)C(=O)N1CCN(CCO)CC1)c1ccccc1 | -10 | -5 | 0.085 | 2 | 1 | · | · | · | · | · | ·
CCc1ccc(OCCNC(=O)c2ccccc2SCc2ccccc2)cc1 | 37 | -30 | · | -2 | 8.8* | 0.0082 | ? | 0.024* | 0.0038 | 0.015* | 0.011
CC(C)c1ccc(S(=O)(=O)N2CCCCC2)cc1 | 5 | · | -0.44 | · | 5 | · | · | · | · | · | ·
COc1ccc(N2CCN(CCCn3c(=S)[nH]c4ncccc4c3=O)CC2)cc1 | -1 | 28 | 8.9* | -5 | -1 | 0.0071 | 0.032* | 0.037 | 0.02* | 0.031* | 0.018*
c1ccn2cc(C34CC5CC(CC(C5)C3)C4)nc2c1 | 25 | · | · | · | 3 | · | · | · | · | · | ·
N#CC1=C(N)Oc2c(oc(CO)cc2=O)C1c1ccccc1[N+](=O)[O-] (stereo not drawn) | · | · | 0.67 | · | · | · | · | · | · | · | ·
CN(C)C(=S)NC(=O)C12CC3CC(C)(CC(C)(C3)C1)C2 | · | · | 17* | · | · | ? | 0.039* | 0.034 | 0.016* | 0.025* | 0.02*
Cc1ccc(-c2n[nH]c(=S)n2/N=C/c2ccc(C)o2)cc1 | -6 | -29 | 3.7* | -1 | 3 | ? | 0.018* | 0.032 | 0.014* | 0.026* | 0.012
CCCCOc1ccc(-c2c(C#N)c(N)nc(SCC(N)=O)c2C#N)cc1 | 20 | -16 | -6.4* | -30 | 1 | 0.0074 | 0.0066 | 0.032 | 0.0076 | 0.017* | ?
COc1ccc(CCn2c(C)nc3c(c(=O)c4ccccc4n3C)c2=O)cc1 | 16 | -35 | -1.3 | 21 | 0 | · | · | · | · | · | ·
CC(Oc1ccccc1)c1ccnc(N)n1 (stereo not drawn) | -3 | · | 0.8 | · | 2 | · | · | · | · | · | ·
O=C(CCCSc1nc2sc3c(c2c(=O)[nH]1)CCC3)NCCO | -3 | -29 | -4.2* | -6 | 0 | 0.015 | 0.0047 | 0.028 | 0.0073 | 0.016 | 0.0098
O=C(COC(=O)c1cccs1)NCC1CCCCC1 | -11 | · | -0.2 | · | 1 | · | · | · | · | · | ·
COC(=O)C1=C(C)N(C)C(=O)NC1c1ccccc1 (stereo not drawn) | -4 | -24 | · | -6 | 0 | · | · | · | · | · | ·
CCCCNC(=O)C(Sc1ccccc1)c1ccccc1 (stereo not drawn) | -9 | -30 | 0.26 | 14 | 2 | · | · | · | · | · | ·
Cc1ccc(S(=O)(=O)Cn2nnnc2C(C(C)C)N2CCN(Cc3ccco3)CC2)cc1 (stereo not drawn) | 5 | -50 | -2.5* | 20 | 2 | 0.0074 | 0.0043 | 0.028 | 0.008 | 0.016 | 0.011
CCOc1ccc(CNc2ccc(S(N)(=O)=O)cc2)cc1 | 11 | · | 1.4 | · | 0 | · | · | · | · | · | ·
